ChEMBL document CHEMBL5674876, “Epigenetic Activation of Pro-angiogenic Signaling Pathways in Human Endothelial Progenitors Increases Vasculogenesis” (Stem Cell Reports, 2017)
The source made the active and inactive calls. The rule behind the calls is not given here.

How the values were obtained:
[1] = tested on: HUVEC; test: Effect on human umbilical cord derived endothelial colony forming cells assessed as increase in H3K4me3 level in presence of panobinostat measured after removal of drug by qRT-PCR analysis; format: functional, cell-based
[2] = molecular target: Histone-lysine N-methyltransferase EZH2 (Homo sapiens) (UniProt Q15910); test: Inhibition of EZH2 in human umbilical cord derived endothelial colony forming cells assessed as decrease in H3K27me2 level at 0.01 to 5 uM by Western blotting analysis; format: cell-based; conditions: Umbilical cord derived endothelial colony forming cell, dose 0.01-5 µM, time 24-72 hrs, TDE = time-dependent effect
Summary of the method: (§1)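 Human cord-blood ECFC clones, at least three independent, passages 3–6, grown in EGM-2 with 10% FBS. Histone methylation marks were assessed by western blot, with total histone H3 and H4 as loading controls.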

[3] = molecular target: Histone-lysine N-methyltransferase EZH2 (Homo sapiens) (UniProt Q15910); test: Inhibition of EZH2 in human umbilical cord derived endothelial colony forming cells assessed as decrease in H3K27me2 level for 24 to 72 hrs by Western blotting analysis; format: cell-based; conditions: Umbilical cord derived endothelial colony forming cell, dose 0.01-5 µM, time 24-72 hrs; summary of the method: as §1
[4] = molecular target: Histone-lysine N-methyltransferase EZH2 (Homo sapiens) (UniProt Q15910); test: Inhibition of EZH2 in human umbilical cord derived endothelial colony forming cells assessed as decrease in H3K27me1 level at 0.01 to 5 uM measured after 24 to 72 hrs by Western blotting analysis; format: cell-based; conditions: Umbilical cord derived endothelial colony forming cell, dose 0.01-5 µM, time 24-72 hrs; summary of the method: as §1
[5] = molecular target: Histone-lysine N-methyltransferase EZH2 (Homo sapiens) (UniProt Q15910); test: Inhibition of EZH2 in human umbilical cord derived endothelial colony forming cells assessed as decrease in H3K4me3 level at 0.01 to 5 uM measured after 24 to 72 hrs by Western blotting analysis; format: cell-based; conditions: Umbilical cord derived endothelial colony forming cell, dose 0.01-5 µM, time 24-72 hrs; summary of the method: as §1
[6] = molecular target: Histone-lysine N-methyltransferase EZH2 (Homo sapiens) (UniProt Q15910); test: Inhibition of EZH2 in human umbilical cord derived endothelial colony forming cells assessed as decrease in H3K9me3 level at 0.01 to 5 uM measured after 24 to 72 hrs by Western blotting analysis; format: cell-based; conditions: Umbilical cord derived endothelial colony forming cell, dose 0.01-5 µM, time 24-72 hrs; summary of the method: as §1
[7] = molecular target: Histone-lysine N-methyltransferase EZH2 (Homo sapiens) (UniProt Q15910); test: Inhibition of EZH2 in human umbilical cord derived endothelial colony forming cells assessed as decrease in H4K20me3 level at 0.01 to 5 uM measured after 24 to 72 hrs by Western blotting analysis; format: cell-based; conditions: Umbilical cord derived endothelial colony forming cell, dose 0.01-5 µM, time 24-72 hrs; summary of the method: as §1
[8] = molecular target: Histone acetyltransferase p300 (Homo sapiens) (UniProt Q09472); test: Inhibition of acetyl transferase P300 in human umbilical cord derived endothelial colony forming cells assessed as decrease in protein level by Western blotting analysis; format: cell-based; conditions: Umbilical cord derived endothelial colony forming cell
Summary of the method: (§2)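 Cord-blood ECFCs were treated with an EZH2 inhibitor at 5 μM for 72 hr, then an HDAC inhibitor at 10 nM for 2 hr, or with vehicle. Levels of the epigenetic enzymes were read by western blot, with tubulin as loading control.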

[9] = molecular target: Histone deacetylase 1 (Homo sapiens) (UniProt Q13547); test: Inhibition of deacetylase HDAC1 in human umbilical cord derived endothelial colony forming cells assessed as decrease in protein level by Western blotting analysis; format: cell-based; conditions: Umbilical cord derived endothelial colony forming cell; summary of the method: as §2
[10] = tested on: Umbilical cord derived endothelial colony forming cell; test: Inhibition of H3K27 demethylase UTX in human umbilical cord derived endothelial colony forming cells assessed as decrease in protein level by Western blotting analysis; format: cell-based; summary of the method: as §2
[11] = tested on: Umbilical cord derived endothelial colony forming cell; test: Inhibition of H3K9 methyltransferase G9a in human umbilical cord derived endothelial colony forming cells assessed as decrease in protein level by Western blotting analysis; format: cell-based; summary of the method: as §2
[12] = molecular target: DNA (cytosine-5)-methyltransferase 1 (Homo sapiens) (UniProt P26358); test: Inhibition of DNMT1 in human umbilical cord derived endothelial colony forming cells assessed as decrease in protein level by Western blotting analysis; format: cell-based; conditions: Umbilical cord derived endothelial colony forming cell
[13] = tested on: HUVEC; test: Effect on pro-angiogenic property in human umbilical cord derived endothelial colony forming cells assessed as cell migration treated for 72 hrs measured by crystal violet staining analysis based gap closure assay; format: functional; conditions: dose 0.1-5 µM
[14] = tested on: HUVEC; test: Effect on pro-angiogenic property in human umbilical cord derived endothelial colony forming cells assessed as formation of capillary network on matrigel; format: functional, cell-based; conditions: dose 0.01-5 µM
Summary of the method: (§3)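 Drug- or vehicle-pretreated ECFCs seeded at 5,000 cells/well on phenol-red-free growth-factor-reduced Matrigel in duplicate; after 24 hr stained with 5 μg/mL calcein 5 min at 37°C, imaged at 2.5×. Total tube length expressed as percentage of vehicle control ±SEM, three independent experiments.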

[15] = tested on: HUVEC; test: Effect on pro-angiogenic property in human umbilical cord derived endothelial colony forming cells assessed as increase in cell migration treated at 5 uM for 72 hrs in presence of panobinostat measured by crystal violet staining analysis based gap closure assay; format: functional
[16] = tested on: HUVEC; test: Effect on pro-angiogenic property in human umbilical cord derived endothelial colony forming cells assessed as formation of capillary network on matrigel at 5 uM for 72 hrs in presence of panobinostat; format: functional, cell-based; summary of the method: as §3
[17] = tested on: HUVEC; test: Resistance to induction of cell apoptosis in human umbilical cord derived endothelial colony forming cells in presence of panobinostat by annexin V staining analysis; format: functional, cell-based
Summary of the method: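 ECFCs were pretreated with the epigenetic drugs or vehicle and kept in serum-containing EGM-2. Apoptosis was scored by flow cytometry after annexin V and 7-AAD staining. Values are expressed as percentage of vehicle-treated control, mean ±SEM, three independent experiments each in duplicate.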

[18] = tested on: HUVEC; test: Resistance to serum induced starvation of cell apoptosis in human umbilical cord derived endothelial colony forming cells grown in EBM2 medium measured in presence of panobinostat by annexin V staining analysis; format: functional, cell-based
Summary of the method: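 Drug- or vehicle-pretreated ECFCs were serum-starved overnight (16 hr) in EBM-2 lacking supplements. Cells were then suspended in annexin V binding buffer, stained with annexin V and 7-AAD, and analysed by flow cytometry. Values are percentage of vehicle control ±SEM, n = 3 experiments in duplicate.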

[19] = tested on: Umbilical cord derived endothelial colony forming cell; test: Activation of WNT pro-angiogenic pathway in human umbilical cord derived endothelial colony forming cells by measuring DKK3 level at 5 uM for 72 hrs in presence of panobinostat for 2 hrs by qRT-PCR analysis; format: cell-based; conditions: filed as activator
[20] = tested on: Umbilical cord derived endothelial colony forming cell; test: Activation of WNT pro-angiogenic pathway in human umbilical cord derived endothelial colony forming cells by measuring WNT5A level in presence of panobinostat by qRT-PCR analysis; format: cell-based; conditions: filed as activator
[21] = tested on: Umbilical cord derived endothelial colony forming cell; test: Activation of WNT pro-angiogenic pathway in human umbilical cord derived endothelial colony forming cells by measuring WNT9A level in presence of panobinostat by qRT-PCR analysis; format: cell-based; conditions: filed as activator
[22] = tested on: Umbilical cord derived endothelial colony forming cell; test: Activation of WNT pro-angiogenic pathway in human umbilical cord derived endothelial colony forming cells by measuring WNT4 level in presence of panobinostat by qRT-PCR analysis; format: cell-based; conditions: filed as activator
[23] = tested on: Umbilical cord derived endothelial colony forming cell; test: Activation of WNT pro-angiogenic pathway in human umbilical cord derived endothelial colony forming cells by measuring WNT11 level in presence of panobinostat by qRT-PCR analysis; format: cell-based; conditions: filed as activator
[24] = tested on: Umbilical cord derived endothelial colony forming cell; test: Activation of WNT pro-angiogenic pathway in human umbilical cord derived endothelial colony forming cells by measuring FZD2 level in presence of panobinostat by qRT-PCR analysis; format: cell-based; conditions: filed as activator
[25] = tested on: Umbilical cord derived endothelial colony forming cell; test: Activation of WNT pro-angiogenic pathway in human umbilical cord derived endothelial colony forming cells by measuring FZD1 level in presence of panobinostat by qRT-PCR analysis; format: cell-based; conditions: filed as activator
[26] = tested on: Umbilical cord derived endothelial colony forming cell; test: Activation of WNT pro-angiogenic pathway in human umbilical cord derived endothelial colony forming cells by measuring FZD5 level in presence of panobinostat by qRT-PCR analysis; format: cell-based; conditions: filed as activator
[27] = tested on: Umbilical cord derived endothelial colony forming cell; test: Activation of WNT pro-angiogenic pathway in human umbilical cord derived endothelial colony forming cells by measuring FZD7 level in presence of panobinostat by qRT-PCR analysis; format: cell-based; conditions: filed as activator

Chain of Histone-lysine N-methyltransferase EZH2 (Homo sapiens) (Q15910 whole entry, looked up): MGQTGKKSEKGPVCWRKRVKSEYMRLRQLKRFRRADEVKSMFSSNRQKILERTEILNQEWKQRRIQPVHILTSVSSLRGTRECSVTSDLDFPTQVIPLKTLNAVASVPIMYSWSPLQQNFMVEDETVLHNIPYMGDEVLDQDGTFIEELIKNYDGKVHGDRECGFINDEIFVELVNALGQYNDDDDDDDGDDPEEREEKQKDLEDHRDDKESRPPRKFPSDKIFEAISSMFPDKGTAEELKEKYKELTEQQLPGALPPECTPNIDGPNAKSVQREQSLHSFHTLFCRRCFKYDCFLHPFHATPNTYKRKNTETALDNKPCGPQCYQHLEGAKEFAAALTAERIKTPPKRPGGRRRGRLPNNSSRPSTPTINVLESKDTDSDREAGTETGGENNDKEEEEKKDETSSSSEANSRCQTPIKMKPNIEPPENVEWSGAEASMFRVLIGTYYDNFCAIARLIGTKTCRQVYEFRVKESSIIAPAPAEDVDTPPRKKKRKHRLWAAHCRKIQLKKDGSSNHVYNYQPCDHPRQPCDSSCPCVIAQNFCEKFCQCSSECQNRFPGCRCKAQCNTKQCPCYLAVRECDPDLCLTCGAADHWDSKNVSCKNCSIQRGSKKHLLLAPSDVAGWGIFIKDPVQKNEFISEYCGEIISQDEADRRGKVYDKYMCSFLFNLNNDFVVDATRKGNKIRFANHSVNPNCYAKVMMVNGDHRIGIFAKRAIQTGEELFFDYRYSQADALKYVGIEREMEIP
Chain of DNA (cytosine-5)-methyltransferase 1 (Homo sapiens) (P26358 whole entry): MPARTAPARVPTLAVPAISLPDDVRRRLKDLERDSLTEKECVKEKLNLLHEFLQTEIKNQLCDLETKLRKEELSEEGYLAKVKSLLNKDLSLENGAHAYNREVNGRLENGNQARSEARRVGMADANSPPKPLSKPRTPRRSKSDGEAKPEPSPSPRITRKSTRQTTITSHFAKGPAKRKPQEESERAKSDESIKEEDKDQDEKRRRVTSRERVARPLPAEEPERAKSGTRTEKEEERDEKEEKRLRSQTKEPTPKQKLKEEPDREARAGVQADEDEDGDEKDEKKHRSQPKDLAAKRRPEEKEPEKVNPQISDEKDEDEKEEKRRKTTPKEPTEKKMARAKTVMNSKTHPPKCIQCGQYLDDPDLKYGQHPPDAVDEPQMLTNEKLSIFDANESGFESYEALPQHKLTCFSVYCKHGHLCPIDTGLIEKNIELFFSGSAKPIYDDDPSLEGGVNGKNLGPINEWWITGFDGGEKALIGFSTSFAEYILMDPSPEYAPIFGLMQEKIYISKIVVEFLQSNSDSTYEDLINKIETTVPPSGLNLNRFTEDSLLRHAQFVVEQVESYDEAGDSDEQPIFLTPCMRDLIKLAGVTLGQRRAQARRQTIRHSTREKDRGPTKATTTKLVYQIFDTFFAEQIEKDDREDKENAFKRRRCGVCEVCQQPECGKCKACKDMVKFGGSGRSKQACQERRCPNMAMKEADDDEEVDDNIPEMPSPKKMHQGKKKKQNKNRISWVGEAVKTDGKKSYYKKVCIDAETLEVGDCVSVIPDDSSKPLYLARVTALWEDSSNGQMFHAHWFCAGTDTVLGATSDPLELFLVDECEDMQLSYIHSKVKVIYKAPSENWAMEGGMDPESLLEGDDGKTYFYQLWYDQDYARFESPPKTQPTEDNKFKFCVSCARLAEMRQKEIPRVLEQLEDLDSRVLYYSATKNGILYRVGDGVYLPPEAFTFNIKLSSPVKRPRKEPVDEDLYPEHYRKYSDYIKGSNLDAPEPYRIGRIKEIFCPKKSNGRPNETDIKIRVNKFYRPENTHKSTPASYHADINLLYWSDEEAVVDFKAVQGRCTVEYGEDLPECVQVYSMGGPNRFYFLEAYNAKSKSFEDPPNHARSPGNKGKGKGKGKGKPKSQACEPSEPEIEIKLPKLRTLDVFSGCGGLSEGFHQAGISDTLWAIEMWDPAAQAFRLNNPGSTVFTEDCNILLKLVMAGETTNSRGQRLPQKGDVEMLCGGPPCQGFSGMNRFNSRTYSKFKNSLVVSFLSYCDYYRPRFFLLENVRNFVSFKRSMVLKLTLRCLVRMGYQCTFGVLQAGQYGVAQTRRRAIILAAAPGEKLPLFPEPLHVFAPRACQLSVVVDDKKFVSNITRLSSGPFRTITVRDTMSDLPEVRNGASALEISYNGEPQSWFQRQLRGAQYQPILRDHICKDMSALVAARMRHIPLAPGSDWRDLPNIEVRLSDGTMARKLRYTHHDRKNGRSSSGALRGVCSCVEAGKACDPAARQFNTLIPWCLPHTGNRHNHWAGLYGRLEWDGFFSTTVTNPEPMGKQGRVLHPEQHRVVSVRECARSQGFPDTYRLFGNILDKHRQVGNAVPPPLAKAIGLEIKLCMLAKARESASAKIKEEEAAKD
Chain of Histone deacetylase 1 (Homo sapiens) (Q13547 whole entry): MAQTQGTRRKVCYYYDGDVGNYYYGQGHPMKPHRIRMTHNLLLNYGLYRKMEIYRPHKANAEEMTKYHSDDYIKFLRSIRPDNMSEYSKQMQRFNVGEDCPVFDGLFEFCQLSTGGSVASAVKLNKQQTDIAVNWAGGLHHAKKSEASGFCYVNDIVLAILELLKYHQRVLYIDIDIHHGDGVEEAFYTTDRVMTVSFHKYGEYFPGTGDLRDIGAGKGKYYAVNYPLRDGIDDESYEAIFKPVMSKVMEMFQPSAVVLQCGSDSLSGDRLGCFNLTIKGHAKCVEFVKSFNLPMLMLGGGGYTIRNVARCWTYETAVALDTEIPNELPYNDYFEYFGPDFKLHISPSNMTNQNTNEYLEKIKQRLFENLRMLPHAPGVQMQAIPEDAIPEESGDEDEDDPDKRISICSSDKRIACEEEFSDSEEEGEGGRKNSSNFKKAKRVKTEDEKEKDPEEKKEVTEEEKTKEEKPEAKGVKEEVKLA

inhibition [2]: Tde
inhibition [3]: Dose-Dependent Effect
inhibition [4]: inactive
inhibition [5]: inactive
inhibition [6]: inactive
inhibition [7]: inactive
inhibition [8]: inactive
inhibition [9]: inactive
inhibition [12]: inactive
SMILES: CCCc1cc(C)[nH]c(=O)c1CNC(=O)c1cc(-c2ccnc(N3CCN(C)CC3)c2)cc2c1cnn2C(C)C
Activity [1]: Active
inhibition [10]: inactive
inhibition [11]: inactive
Activity [13]: Dose-Dependent Effect
Activity [14]: Dose-Dependent Effect
Activity [15]: Active
Activity [16]: Active
Activity [17]: Active
Activity [18]: Active
Activity [19]: Active
Activity [20]: Active
Activity [21]: Active
Activity [22]: Active
Activity [23]: Active
Activity [24]: Active
Activity [25]: Active
Activity [26]: Active
Activity [27]: Active
